Measured values from the EternaBench riboswitch data.

Test system: MS2 coat protein
Test: apparent Kd, MS2 coat protein; higher = weaker binding; RNA-MaP array; FMN 200 µM where present
Outline: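 Designs on Illumina sequencing-chip clusters, transcribed by stalled E. coli RNA polymerase, were exposed to SNAP-549-labelled MS2 coat protein in doubling steps from 0.7 or 1.5 nM up to 3 µM, without and then with constant ligand. The buffer held 100 mM Tris-HCl pH 7.5, 80 mM KCl, 4 mM MgCl2, BSA, DTT, yeast tRNA and Tween-20. Apparent Kd values are medians of filtered per-cluster binding-curve fits to green signal normalised to red-channel RNA signal and control-cluster median Fmax.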

[1] = designed as: OFF switch for flavin mononucleotide, no ligand
[2] = ligand present: flavin mononucleotide, designed as: OFF switch for flavin mononucleotide
[3] = designed as: ON switch for flavin mononucleotide, no ligand
[4] = ligand present: flavin mononucleotide, designed as: ON switch for flavin mononucleotide

| Sequence | apparent Kd [1] [nM] | apparent Kd [2] [nM] | apparent Kd [3] [nM] | apparent Kd [4] [nM] |
| --- | --- | --- | --- | --- |
| UCAGGCUUCGAGAAGGACAUGAGGAUCACCCAUGUUAGUUUGAAGCAGCCGUGAGGCUGCAUCAUGUAGGAUAUCGGAGUCUGC | 6.47 | 11.7 | – | – |
| ACAAAUCAUGUAGGAUAUCGAUUGCGUCGCGAUCGAGAAGGACAAGAGGGUCACCCUUGUACAUGAGGAUCACCCAUGUCAUGA | 193 | 120 | – | – |
| AGCGCCAUCGUGAGAUGGCGUAUUACAUGAGGAUCACCCAUGUAGGAUAUCGAUUGCUUUGCAGUCGAGAAGGACAUGUUCUUG | 51.5 | 91.7 | – | – |
| GGUCGUCAAAUUAACAUGAGGAUCACCCAUGUGAAAACACAUGAGGAUAUGCAUCCUAAUUGGAUGCAGAAGGCAUGGACGACC | – | – | 16.5 | 6.21 |
| AUAAUUUUAUUUUUCUAUUAUAUCAGAAGGCAUUACAUGAGGAUCACCCAUGUUUUGGAUAGUAAUGAGGAUAUGAUAUGGUUA | 11.1 | 28.2 | – | – |
| GCGUGGUUCUAGAAGGUGCUAGCGAUAAGCUAGCAAGGAUAUAGACAUGAGGAUCACCCAUGUCUUAGUGAAAUCGACACACGC | 5.35 | 5.34 | – | – |
| GUAGCAUUGAGAGGAUAUCCAUACCGGAAACGGACAUGAGGAUCACCCAUGUGGCGAAAGCCUUGGGAGAAGGCUCUAUGCUAC | – | – | 4.35 | 3.52 |
| CUUUUGUGAGGAUAUUGGUAGUAAAUAAAUAAAAUUACUACUGAGAAGGCACAUGAGGAUCACCCAUGUUCCUC | 31.2 | 221 | – | – |
| GUGGUCAGACAUGAGGAUCACCCAUGUGGAAUAAAUAAGGUUUAGGAUAUGGAAUAUAGGAUAUACCAGAAGGGAGGGUUGGUG | – | – | 142 | 146 |
| UGGCAAGUAGGAUAUUGGGUGUGGGACAUGAGGAUCACCCAUGUGAUCACUCAAUCUCUCCGAGAAGGGCUAAGAA | 14 | 15.4 | – | – |
| GUAUUUGGUUAGGAUAUUGACUCGAGAUCGAGAUAAGAAGGAGCCACAUGAGGAUCACCCAUGUCUAUCCAAGA | 27 | 29.6 | – | – |
| UUAUUUAUACAAGGAUAUCUAUUGUUAAUUCGACUUACAUGAGGAUCACCCAUGUUUUUAUGUUUAGAGAAGGUGUAUUUUCAG | – | – | 90.4 | 51.9 |
| UUCAUGUGAGGAUAUCAGUAGUAAAAAAAUAAAAUUACUACUGAGAAGGCACAUGAGGAUCACCCAUGUCCUUC | 62.5 | 40.8 | – | – |
| CUUUUGUGAGGAUAUUAGUAGUAAAUAAAUAUAAUUACUACUGAGAAGGCACAUGAGGAUCACCCAUGUUCCUC | 34.1 | 186 | – | – |
| AUGUUACAUGAGGAUCACCCAUGUGAGGAUAUGUGUACCGGUAAAAAAGUGUUUGGCCACAGAAGGCAUUUGGG | 44.5 | 84.5 | – | – |
| CAGCUCGUGUGAGGAUAUGCCGCCGUUUCGGCUGCAGAAGGUGCUACGUUACAUGAGGAUCACCCAUGUCUCUGUUGUUUCGUU | – | – | 23.5 | 20.6 |
| GGAUCGUAUGUCAGGAUAUACCACUGGAUACAGUGGUAGAAGGGACAUGAGGAUCACCCAUGUCCUAUCGAUCC | 13 | 16.6 | – | – |
| AUUAUUAUAAAUUUGGCAAGAAUCAGAAGGCGUUACAUGAGGAUCACCCAUGUUUUGUAUAGUAACGAGGAUAUGAUAUGGAAA | 17 | 12.9 | – | – |
| AUGGAUACCACAGGAUAUGCCCGGGAUACCCGGGCAGAAGGGUGGUCCAUCCUAUGUAAAUACAUGAGGAUCACCCAUGUGUCC | – | – | 351 | 257 |
| GGUUCUAGAGGAUAUACAAACUGAUCCUCAGAGCGCCGGCCACAUGAGGAUCACCCAUGUAGAAGGUUGGAAUC | 20.3 | 11.6 | – | – |
| AAAAGACAUGAGGAUCACCCAUGUUAAGACGUGGGAGGAUAUGCAUGGCAAACAUGCUGUGCAGAAGGCCCGUGUC | – | – | 58.4 | 23.1 |
| GGACACCGAUCAGGAUAUACACGGCAUUCCAGAAACAUGAGGAUCACCCAUGUAGAAGGGAUCUGCGUCCUAAACAUAUCCAUU | 5.12 | 9.28 | – | – |
| CUUCAGUCAGGAUAUGUUAAUCUCGCCACUCGGCGAGCCGGACAGAAGGGACAUGAGGAUCACCCAUGUUAAAA | 37.6 | 22.2 | – | – |
| CGUUUAUAUCGAGGAUAUAAGUCUAGGACAUGAGGAUCACCCAUGUAUGUCUUAGAAGGCGAUAUAAACAGCCUGUUACAGGCA | – | – | 35.3 | 6.96 |
| GUAUUUUAAGUAAGGAUAUACCUCUGGAAACAGAGGUAGAAGGUACAUGAGGAUCACCCAUGUUUCUCUUUUGG | 17 | 23.6 | – | – |
| AAGUCGAGUAAUAAAUAAGAUCUACAUGAGGAUCACCCAUGUAAGGAUAUGCAGUGGAAUACACUGCAGAAGGUACAUCUCGAC | 14 | 35 | – | – |
| UUUUCUUUUGUGAGGAUAUACUUCUUUUUUUUUUUGUAGAAGGCACAUGAGGAUCACCCAUGUUUUCUUUUCUG | 18.9 | 21.8 | – | – |
| AAGAAGUCAGGAUAUCCAGCUCGUCACUUGCGUGAUGAGUUGGAGAAGGGACAUGAGGAUCACCCAUGUAAAGG | 202 | 230 | – | – |

| Sequence | apparent Kd [1] [nM] | apparent Kd [2] [nM] | apparent Kd [3] [nM] | apparent Kd [4] [nM] |
| --- | --- | --- | --- | --- |
| CUCUUUGUUGAGGAUAUGCACCAGCUCACUGACGCAGAAGGCGACACAUGAGGAUCACCCAUGUCAGUUCGCGU | 17.4 | 21.5 | – | – |
| AGUUAGAUAGCGAUAUGAUCGAGAGAUCAUGUCGCUAAAUUUAGAAGGACAUGAGGAUCACCCAUGUAGGAUAUGGGAGUAGAA | – | – | 143 | 59.3 |
| AAUGCCAAUGAAGGAUAUACAAACAUGAGGAUCACCCAUGUGUCUUUCGUGUAACUGGAAUUCGGGUAGAAGGUCAUUGACAUA | 34.5 | 26.9 | – | – |
| UUUUAACAUGAGGAUCACCCAUGUGAGGAUAUCGAAAUUUAUAUUAAUAUUAAUAAAUCGAGAAGGCACAUUUU | 117 | 127 | – | – |
| ACAUGAGGAUCACCCAUGUGUACAUAGGAUAUUGAGGAUUAGGGAUGUUGUUUUGGAUUUGCCCACAAGAAGGAUGAAAGUGUU | – | – | 9.68 | 8.68 |
| GCCAUUGCAUGAGGAUAUGCUCCCGUUUCGGGAGCAGAAGGCAUGUCAUAAGACAUGAGGAUCACCCAUGUAUUUAAGAUGGCA | – | – | 273 | 11.5 |
| CCCUCACAUGAGGAUCACCCAUGUCAGGAUAUCUAGUCAGACAGUAUAGCACUGCUGAAGAGAAGGGACGUAAA | 16.4 | 20 | – | – |
| CGCAAGGAUACAUGAGGAUCACCCAUGUCAGAAAGGGUAAUCAGAAGGUACAAUUAGAGAUAGAGUAAGGAUAUGAAAUUUGCG | – | – | 966 | 313 |
| GCAUGCAAGUAGAAGGUCGGAUAUUUUGAUACCGAAGGAUAUACAGAAUCAUAUCCACAUGAUAACAUGAGGAUCACCCAUGUA | 21.4 | 26.7 | – | – |
| AUACUGAGCGUAAAUUACCUGAACAUGAGGAUCACCCAUGUGGAGGAUAUUGACCUAGCAAAGCUCGAGAAGGCCACUGGGAUG | 32.3 | 18.7 | – | – |
| UGAGCCGGCACUGAGGAUAUUCAUAAUAAAACAUGAGGAUCACCCAUGUAGGCCAGAAGGCCUUGGGAGAAGGCAGGUCGGCUCA | – | – | 257 | 23.3 |
| AAAUGCAAUCAAGGAUAUGUAUUAAAGAUAUGAAAACAUGAGGAUCACCCAUGUAUAUGGUGGGAACAGAAGGUGAAUAAGUAA | 223 | 200 | – | – |
| GUCUACAUGACAUGAGGAUCACCCAUGUGUUAUAUUUUUACUAAGGAUAUAUUUUUAAUGUUGAGAUAGAAGGUAGUUUCGGUC | 43 | 45.5 | – | – |
| AGAUGACAAAGUCAUCUCUGACAGACAUGAGGAUCACCCAUGUAGGAUAUGCUACUCAAAGAGUAGCAGAAGGACAUGUGUCUU | 32.3 | 183 | – | – |
| GUAUCGUAUGUGAGGAUAUAUUUGUCCUUGGAUCUGUAGAAGGCACAUGAGGAUCACCCAUGUCCAAGUGGUCC | 27.6 | 27.7 | – | – |
| AGCUAGUACCGAGGAUAUACGUACAUGAGGAUCACCCAUGUAUACAUGAAUUAAUGAGACUACAUGUAGAAGGCGGUACUAGCA | – | – | 51.4 | 14.2 |
| GCGCAAGCAUGAGGAUAUGUAUUAAAUAAUAAUACAGAAGGCAUGUCAAAUGACAUGAGGAUCACCCAUGUUGGCAAAAUGCGC | – | – | 45.8 | 10.5 |
| GGGCCGGUGGAGAAGGAGCGUGCGAAACGCAUGCUAGGAUAUCCACAUGAGGAUCACCCAUGUGGGAAUAUCUGGUUUUCACAG | 3.85 | 4.65 | – | – |
| GCUAAGCGAAUCAAGAUGGAUAGAACAUGAGGAUCACCCAUGUAGGAUAUGCUACACAAAGUGUAGCAGAAGGACAAGCUUAGC | 19.9 | 33.5 | – | – |
| AUGCCUUAUGUAGGAUAUGCAUAGCGUUGCUAUGCAGAAGGACAUGAGGAUCACCCAUGUAUGUAUUCCAUACAUAUCUGGCAU | 26.8 | 343 | – | – |
| AUCGUGCAGCUUUGCUGUACGCGUACAUGAGGAUCACCCAUGUAGGAUAUGGUAGGCAAAGCUUACUAGAAGGAUAUAGUGAUC | 61.9 | 54 | – | – |
| UUUUUGUCAGGAUAUCCACCCACCACCUUCGGGUGGUGGGUGGAGAAGGGACAUGAGGAUCACCCAUGUAGUUU | 74.6 | 221 | – | – |
| AAUUUACAGCUAGGAUAUACAUGAGGAUCACCCAUGUAAUGAUCGGAUCUUAUGAUCGUAUCAGUGUAGAAGGAGCAAAUAAGA | 12.3 | 21.3 | – | – |
| GCGCUGCAGCGGUGCACGAGACAUGAGGAUCACCCAUGUGACAGAAGGGACUUGUUAAAGGUAGGUCAGGAUAUGUCUUAAAAG | – | – | 190 | 59.8 |
| GGGUACAUCGGAGGAUAUCAUGUAAAUACAUGAGGAUCACCCAUGUCGAUGGAGAAAUCGGAGAUUGAGAAGGCCGAUGUACCG | – | – | 16.9 | 7.1 |
| GGAUGACAAAGUCAUCCUAUUCGAACAUGAGGAUCACCCAUGUAGGAUAUGCAACUCAAAGAGUUGCAGAAGGACAUGUGCCUU | 30.9 | 153 | – | – |
| UUGCGGUAGGAGAAGGACAGAGGCUUCAUUACAUACAUGAGGAUCACCCAUGUAGGAUAUCCUACCUAACGCGGCCUCCUCCUG | 11.1 | 19.8 | – | – |
